Measured values: ChEMBL document CHEMBL4840309, “Nanomolar inhibition of human OGA by 2-acetamido-2-deoxy-d-glucono-1,5-lactone semicarbazone derivatives” (Eur J Med Chem, 2021)

Legend:
Protein O-GlcNAcase [1] = biological target: T1, Protein O-GlcNAcase (Homo sapiens, UniProt O60502); test: Competitive inhibition of N-terminal His-tagged human OGA using 4-Mu-GlcNAc as substrate assessed as inhibition constant by measuring liberation of […] preincubated with enzyme followed by substrate addition by Cornish-Bowden method
T1 sequence (O60502 whole entry): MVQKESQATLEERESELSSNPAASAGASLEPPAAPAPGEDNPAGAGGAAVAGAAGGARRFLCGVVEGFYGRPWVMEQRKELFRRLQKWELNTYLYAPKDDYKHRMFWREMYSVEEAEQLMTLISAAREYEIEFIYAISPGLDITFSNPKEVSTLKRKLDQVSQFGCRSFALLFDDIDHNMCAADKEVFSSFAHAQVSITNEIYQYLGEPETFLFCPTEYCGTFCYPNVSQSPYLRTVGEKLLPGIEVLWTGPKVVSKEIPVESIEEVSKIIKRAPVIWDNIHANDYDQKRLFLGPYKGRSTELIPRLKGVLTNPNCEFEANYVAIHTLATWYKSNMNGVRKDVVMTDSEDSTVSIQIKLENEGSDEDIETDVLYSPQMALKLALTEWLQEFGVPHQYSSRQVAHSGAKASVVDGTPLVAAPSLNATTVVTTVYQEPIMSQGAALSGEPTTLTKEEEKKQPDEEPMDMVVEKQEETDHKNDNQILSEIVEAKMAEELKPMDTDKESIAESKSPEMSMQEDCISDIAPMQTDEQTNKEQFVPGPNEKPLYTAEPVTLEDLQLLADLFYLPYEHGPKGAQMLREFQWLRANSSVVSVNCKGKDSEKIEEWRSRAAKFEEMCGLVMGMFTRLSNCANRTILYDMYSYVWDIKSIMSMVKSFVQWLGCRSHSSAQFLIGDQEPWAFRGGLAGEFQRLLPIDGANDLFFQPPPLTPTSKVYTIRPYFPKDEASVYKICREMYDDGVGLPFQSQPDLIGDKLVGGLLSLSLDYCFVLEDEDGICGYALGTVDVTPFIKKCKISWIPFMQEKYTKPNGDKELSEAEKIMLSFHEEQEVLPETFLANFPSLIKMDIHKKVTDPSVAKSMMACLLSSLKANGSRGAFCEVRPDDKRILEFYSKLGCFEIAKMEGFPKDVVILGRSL
In short: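 Full-length long isoform of human OGA with an N-terminal His6 tag, expressed in E. coli Rosetta(DE3) and purified on Co2+ IMAC. 3 nM enzyme was pre-incubated at 37 °C with inhibitor (0–100 nM) in 50 mM potassium phosphate, pH 7.5. Reaction was started with 4-MU-GlcNAc at three levels. Fluorescence (ex 360, em 450) was read every 10 s for 10 min. Triplicates; Ki from Dixon plot; mode by Cornish-Bowden.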

HEXA/HEXB [2] = biological target: T2, HEXA/HEXB (Bos taurus, UniProt Q0V8R6+H7BWW2); test: Competitive inhibition of cow HexA/HexB (unknown origin) using pNP-GlcNAc as substrate assessed as inhibition constant by measuring liberation of nitrophenol preincubated with enzyme followed by substrate addition by Dixon plot analysis; format: protein
T2 sequence (Q0V8R6 whole entry): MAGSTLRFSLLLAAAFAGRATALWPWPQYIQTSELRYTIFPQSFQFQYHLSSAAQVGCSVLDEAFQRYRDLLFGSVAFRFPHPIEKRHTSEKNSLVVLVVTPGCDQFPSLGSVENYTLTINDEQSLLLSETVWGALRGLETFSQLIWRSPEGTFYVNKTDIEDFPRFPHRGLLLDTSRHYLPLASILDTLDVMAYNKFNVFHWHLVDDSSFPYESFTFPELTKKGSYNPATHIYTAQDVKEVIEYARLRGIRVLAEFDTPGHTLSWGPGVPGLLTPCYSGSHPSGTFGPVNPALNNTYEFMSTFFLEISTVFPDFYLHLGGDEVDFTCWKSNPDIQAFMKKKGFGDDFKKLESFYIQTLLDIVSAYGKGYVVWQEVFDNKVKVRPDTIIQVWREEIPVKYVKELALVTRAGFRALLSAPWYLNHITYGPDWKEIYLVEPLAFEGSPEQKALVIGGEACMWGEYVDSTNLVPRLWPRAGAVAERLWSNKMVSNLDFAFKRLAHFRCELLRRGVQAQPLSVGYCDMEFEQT
T2 sequence (H7BWW2 whole entry): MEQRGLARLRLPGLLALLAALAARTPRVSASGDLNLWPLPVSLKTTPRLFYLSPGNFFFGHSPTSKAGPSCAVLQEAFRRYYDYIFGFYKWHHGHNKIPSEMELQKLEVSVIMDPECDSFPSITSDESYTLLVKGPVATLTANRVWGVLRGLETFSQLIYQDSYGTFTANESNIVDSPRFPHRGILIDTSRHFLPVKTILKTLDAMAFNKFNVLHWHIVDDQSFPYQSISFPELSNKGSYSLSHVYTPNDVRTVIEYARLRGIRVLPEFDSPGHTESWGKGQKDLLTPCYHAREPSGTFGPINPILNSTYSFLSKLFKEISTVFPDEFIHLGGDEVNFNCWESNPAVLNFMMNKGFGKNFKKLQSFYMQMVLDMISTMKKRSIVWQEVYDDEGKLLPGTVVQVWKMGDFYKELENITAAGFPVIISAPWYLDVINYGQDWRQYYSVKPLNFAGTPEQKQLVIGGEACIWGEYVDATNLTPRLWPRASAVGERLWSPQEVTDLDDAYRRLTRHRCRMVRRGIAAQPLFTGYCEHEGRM

Protein O-GlcNAcase [3] = biological target: T1, Protein O-GlcNAcase; test: Competitive inhibition of N-terminal His-tagged human OGA using pNP-GlcNAc as chromogenic substrate assessed as inhibition constant by measuring liberation of nitrophenol preincubated with enzyme followed by substrate addition by Dixon plot analysis
In short: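 His6-tagged full-length human OGA (Rosetta(DE3), Co2+ IMAC), 33 nM. Pre-incubated with inhibitor at 37 °C in 50 mM potassium phosphate, pH 7.5, 1 ml. Started by adding pNP-GlcNAc at three concentrations. Release of p-nitrophenol followed continuously at 400 nm. Initial rates in triplicate; Ki by linear regression of Dixon plots; modality checked by Cornish-Bowden plots.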

HEXA/HEXB [4] = biological target: T2, HEXA/HEXB; test: Inhibition of HexA/HexB (unknown origin); format: protein assay, Homo sapiens
Protein O-GlcNAcase [5] = biological target: T1, Protein O-GlcNAcase; test: Inhibition of OGA (unknown origin) using pNP-O-GlcNAc as substrate assessed as inhibition constant incubated for 30 mins

Structure (SMILES) | Ki (Protein O-GlcNAcase [1]) [nM] | Ki (HEXA/HEXB [2]) [nM] | Ki (Protein O-GlcNAcase [3]) [nM] | Ki (HEXA/HEXB [4]) [nM] | Ki (Protein O-GlcNAcase [5]) [nM]
CC(=O)N[C@H]1/C(=N/NC(=O)Nc2ccc3ccccc3c2)O[C@H](CO)[C@@H](O)[C@@H]1O | 36 | 47 | – | – | –
CC(=O)N[C@H]1/C(=N/NC(=O)Nc2cccc3ccccc23)O[C@H](CO)[C@@H](O)[C@@H]1O | – | 154 | 506 | – | –
CC(=O)N[C@H]1/C(=N/NC(=O)Nc2ccccc2)O[C@H](CO)[C@@H](O)[C@@H]1O | – | 205 | 190 | 130 | –
CC(=O)N[C@H]1/C(=N/NC(=S)Nc2ccccc2)O[C@H](CO)[C@@H](O)[C@@H]1O | – | 30000 | 27000 | – | –
CC(=O)N[C@H]1/C(=N/O)O[C@H](CO)[C@@H](O)[C@@H]1O | – | – | – | – | 1600
CC(=O)N[C@H]1/C(=N/NC(=O)Nc2ccc(C(F)(F)F)cc2)O[C@H](CO)[C@@H](O)[C@@H]1O | – | 125 | 167 | – | –

Further lines, results first:

Ki (Protein O-GlcNAcase [1]) [nM] | Ki (HEXA/HEXB [2]) [nM] | Ki (Protein O-GlcNAcase [3]) [nM] | Ki (HEXA/HEXB [4]) [nM] | Ki (Protein O-GlcNAcase [5]) [nM] | Structure (SMILES)
– | 413 | 270 | – | – | COc1ccc(NC(=O)N/N=C2\O[C@H](CO)[C@@H](O)[C@H](O)[C@H]2NC(C)=O)cc1
83 | 170 | – | – | – | CC(=O)N[C@H]1/C(=N/NC(=O)Nc2ccc(Cl)cc2)O[C@H](CO)[C@@H](O)[C@@H]1O
– | 332 | 155 | – | – | CC(=O)N[C@H]1/C(=N/NC(=O)Nc2ccc(C)cc2)O[C@H](CO)[C@@H](O)[C@@H]1O
